Results gathered from unrelated publications.
PTPN11: Tyrosine-protein phosphatase non-receptor type 11 (PTPN11, Homo sapiens, UniProt Q06124)
PTGS1: Prostaglandin G/H synthase 1 (PTGS1, Ovis aries, UniProt P05979)
DRD1: D(1A) dopamine receptor (DRD1, Homo sapiens, UniProt P21728)
CYP2B6: Cytochrome P450 2B6 (CYP2B6, Homo sapiens, UniProt P20813)
NTRK2: BDNF/NT-3 growth factors receptor (NTRK2, Homo sapiens, UniProt Q16620)
SIRT3: NAD-dependent protein deacetylase sirtuin-3, mitochondrial (SIRT3, Homo sapiens, UniProt Q9NTG7)
BCHE: Cholinesterase (BCHE, Equus caballus, UniProt P81908)
PTPN9: Tyrosine-protein phosphatase non-receptor type 9 (PTPN9, Homo sapiens, UniProt P43378)

| Structure (SMILES) | target | assay | test system | conditions | IC50 [µM] |
| --- | --- | --- | --- | --- | --- |
| O=C(O)C(=O)CC(=O)c1cccc(N(Cc2ccccc2)Cc2ccccc2)c1 | PTPN11 | enzyme activity, inhibitor, absorbance |  | pH 7 | 85 |
| CNC(=O)c1cc(Oc2ccc(NC(=O)Nc3cc(C(C)(C)C)nn3-c3ccc4ncccc4c3)c(F)c2)ccn1 | Mitogen-activated protein kinase kinase kinase 20 (MAP3K20, Homo sapiens, UniProt Q9NYL2) | enzyme activity, inhibitor, mass spectrometry |  |  | 0.012 |
| Cc1cccc2nc(-c3ccc(S(C)(=O)=O)cc3)c(Nc3ccccc3)n12 | PTGS1 | enzyme activity, inhibitor, fluorescence |  |  | 24.6 |
| C[C@@H]1Cc2ccccc2N1C(=O)NCCCCN(C)[C@@H]1Cc2cccc3[nH]c(=O)n(c23)C1 | DRD1 | ligand displacement, radioligand |  |  | > 10 |
| CCc1cc(/C(C)=N/OCc2ccc(C3CCCCC3)c(C(F)(F)F)c2)ccc1CN1CC(C(=O)O)C1 | CYP2B6 | enzyme activity, inhibitor | human, liver microsomes | 20 min | > 0.6 |
| Cc1ccc(Nc2c(-c3ccc(S(C)(=O)=O)cc3)nc3cc(C)ccn23)cc1 | PTGS1 | enzyme activity, inhibitor, fluorescence |  |  | 33.9 |
| O=[N+]([O-])c1ccc(NC(=S)N2CCc3ccccc3C2)c(Cl)c1 | Urease (Canavalia ensiformis, UniProt P07374) | enzyme activity, inhibitor, absorbance |  |  | 25.5 |
| C[C@@H](O)[C@@H]1NC(=O)[C@H](CCCCN)NC(=O)[C@@H](Cc2c[nH]c3ccccc23)NC(=O)[C@H](Cc2ccc(O)cc2)NC(=O)[C@@H](NC(=O)[C@@H](Cc2ccccc2)NC(=O)CCC(C(=O)O)N2CCN(CC(=O)O)CCN(C(CCC(=O)O)C(=O)O)CC2)CSSC[C@@H](C(=O)N[C@H](CO)[C@@H](C)O)NC1=O (stereo partly shown) | Somatostatin receptor type 2 (Rattus norvegicus, UniProt P30680) | ligand displacement, radioligand |  |  | 0.0337 |
| CN1CCN(c2ccc(Nc3ncc4cc(C#N)c(=O)n(C5CCCC5)c4n3)cc2)CC1 | Mitogen-activated protein kinase kinase kinase 9 (MAP3K9, Homo sapiens, UniProt P80192) | enzyme activity, inhibitor |  |  | 0.477 |
| Cc1cc(Nc2cc(CN3CCOCC3)c3nc(C)c(Cc4ccc(Cl)cc4F)n3n2)n[nH]1 | NTRK2 | enzyme activity, inhibitor, TR-FRET |  |  | 0.095 |
| O=Cc1ccc2[nH]ncc2c1 | Ribosomal protein S6 kinase alpha-3 (RPS6KA3, Homo sapiens, UniProt P51812, C436V) | enzyme activity, inhibitor |  |  | ~350 |
| CC(=O)N1C[C@@H](CCN2CCC(c3c[nH]c4cc(Cl)ccc34)CC2)c2ccccc21 | Sodium-dependent serotonin transporter (SLC6A4, Homo sapiens, UniProt P31645) | ligand displacement, radioligand |  | cell membranes | 0.242 |
| COc1ccc2c(c1OCc1ccc(OC(F)(F)F)cc1)C[C@@H](C(=O)O)N(c1nc3ccc(F)cc3o1)C2 | Type-2 angiotensin II receptor (AGTR2, Homo sapiens, UniProt P50052) | cell-free assay, TR-FRET |  |  | 0.159 |
| Cc1cc2c(F)c(Oc3ncnn4cc(OC[C@@H](C)O)c(C)c34)ccc2[nH]1 | CYP2B6 | enzyme activity, inhibitor, fluorescence |  | 15 min | 5.95 |
| CC(C)(C)n1nc(-c2cnc3cc(OC4CC4)ccc3c2)c(C(N)=O)c1N | Calcium/calmodulin-dependent protein kinase type 1D (CAMK1D, Homo sapiens, UniProt Q8IU85) | cell-free assay |  |  | > 10 |
| Cc1ccn2c(Nc3ccccc3)c(-c3ccc(S(C)(=O)=O)cc3)nc2c1 | PTGS1 | enzyme activity, inhibitor, fluorescence |  |  | 55.1 |
| CCCOc1c(O)cc(Br)c2c1CN1CCc3cc(OCC(F)F)c(O)cc3[C@@H]1C2 | DRD1 | cAMP, antagonist, TR-FRET |  |  | 0.188 |

| Structure (SMILES) | target | assay | test system | conditions | IC50 [µM] |
| --- | --- | --- | --- | --- | --- |
| CCCC[C@H](NC(=O)[C@H](C)c1c(C)[nH]c2ccc(O)cc12)c1ncc(-c2cc3ccccc3nc2OC)[nH]1 | Prostaglandin E2 receptor EP1 subtype (PTGER1, Homo sapiens, UniProt P34995) | enzyme activity |  |  | 2.69 |
| O=C(O)/C=C/c1ccc(-c2ccc(F)cc2)c(Cl)c1 | PTPN11 | enzyme activity, inhibitor, fluorescence |  |  | 2.11 |
| O=C1Nc2ccccc2/C1=C1/Nc2ccccc2/C1=N\O | Ribosomal protein S6 kinase alpha-3, N-terminal kinase domain (RPS6KA3, Homo sapiens, UniProt P51812) | enzyme activity, inhibitor, FP |  |  | 1 |
| C=C(NC(=O)[C@H](CCCCNC(=S)CCCCCCCCCCCCC)NS(C)(=O)=O)C(=O)N[C@@H](CCCNC(=N)N)C(N)=O | SIRT3 | enzyme activity, inhibitor |  |  | 3.7 |
| CC1=C[C@@]2(C[C@H](C)[C@H]3CC=C(CO)C(=O)[C@@H]3O2)OC1=O | PTPN11 | enzyme activity, inhibitor |  |  | 48.2 |
| c1ccc(CNc2ccnc(N3CCNCC3)n2)cc1 | BCHE | enzyme activity, inhibitor |  |  | > 100 |
| C=CC(=O)Nc1cc(Nc2nccc(Nc3cc(Cl)c(F)cc3C(C)(C)O)n2)c(OC)cc1N1CC[C@@H](N(C)C)C1 | CYP2B6 | enzyme activity, inhibitor | human, liver microsomes |  | > 30 |
| CCN(CC)c1ccc(C=O)cc1 | Aldehyde dehydrogenase, dimeric NADP-preferring (ALDH3A1, Homo sapiens, UniProt P30838) | enzyme activity, inhibitor, absorbance |  |  | 15.1 |
| N[C@@H](Cc1ccc(C(F)(F)P(=O)(O)O)cc1)C(=O)O | PTPN9 | enzyme activity, inhibitor, absorbance |  |  | 11500 |
| COCCN1CCN(c2nccc(NCc3ccccc3)n2)CC1 | BCHE | enzyme activity, inhibitor |  |  | > 100 |
| CC1=C[C@@]2(C[C@H](C)[C@H]3CC=C(C)[C@@H](O[C@@H]4O[C@H](CO)[C@@H](O)[C@H](O)[C@H]4O)[C@@H]3O2)OC1=O | PTPN11 | enzyme activity, inhibitor |  |  | 90.5 |
| CCCCCCCCCCCCNC(=S)NCCCC[C@H](NC(C)=O)C(=O)N[C@@H](C)C(=O)N[C@@H](CCCNC(=N)N)C(N)=O | SIRT3 | enzyme activity, inhibitor |  |  | 2.2 |
| N[C@@H](Cc1ccccc1)C(=O)N[C@@H](Cc1ccccc1)C(=O)N[C@@H](CC(=O)O)C(=O)O | PTPN11 | enzyme activity, inhibitor, absorbance |  | pH 7.4 | 114 |
| Cc1c(Br)cc(NC(=O)C(c2ccccc2)S(=O)(=O)O)cc1Br (stereo not shown) | PTPN9 | enzyme activity, inhibitor, absorbance |  |  | > 200 |
| C[C@@H](N)COc1ccc(-c2cnc3ccc(N[C@H](C)c4cccc(F)c4)nn23)cc1 | NTRK2 | enzyme activity, inhibitor |  |  | 0.0055 |
| [O-][S+]1CCN(c2nccc(NCc3ccccc3)n2)CC1 | BCHE | enzyme activity, inhibitor |  |  | > 100 |
| O=C(NCCc1ccc(OP(=O)(O)O)c(OP(=O)(O)O)c1)OCC1c2ccccc2-c2ccccc21 | Signal transducer and activator of transcription 5A, SH2 (Homo sapiens, UniProt P42229) | ligand displacement, FP |  |  | 32.4 |
